In article PMC9463373 (Heliyon, 2022):
Entries after “also recorded” stand apart in the source; their conditions may differ.

Tests used:
Escherichia coli AG100 = assay: Real-time ethidium bromide accumulation assay; assay type: cell-based; settings: E. coli AG100, ethidium bromide accumulation, minute 60, positive control 50 μM
Summary of the method: (§1)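 Bacteria were grown to OD600 0.6 (E. coli AG100 in LB; S. aureus in TSB), PBS-washed and resuspended in PBS. Test compound at ½ MIC (100 μM if MIC >100) in PBS with 2 μg/mL EB, mixed 1:1 with the suspension. Fluorescence (ex 525/em 615 nm) read each minute for 1 h. Positive controls: CCCP 50 μM (E. coli), reserpine 25 μM (S. aureus). RFI taken from the accumulation curves.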

[1] = tested on: multidrug resistant COLO 320 colonic adenocarcinoma cells overexpressing the ABCB1 transporter; assay: Checkerboard combination assay with doxorubicin; assay type: cell-based, human; settings: for Type of interaction / Combination index (CI): with doxorubicin; for Combination index (CI): CI at ED50; for effects with doxorubicin (in words): at certain / particular concentrations
Summary of the method: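 Test compounds diluted against doxorubicin in a checkerboard on ABCB1-overexpressing COLO 320 cells (RPMI 1640, 10% heat-inactivated FBS), 6 × 10³ cells/well. Incubated 72 h at 37 °C in 5% CO2. MTT added for 4 h, then SDS in 0.01 M HCl overnight. OD read at 540/630 nm. CI at ED₅₀ by Chou-Talalay median-effect: CI <1 synergism, =1 additive, >1 antagonism.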

P-glycoprotein = P-glycoprotein (Homo sapiens, UniProt P08183); assay: Rhodamine 123 retention by flow cytometry; assay type: cell-based
Summary of the method: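 COLO 205 (parental) and multidrug-resistant COLO 320 cells at 2×10^6/mL in serum-free RPMI 1640. Test compound preincubated 10 min at room temperature, then rhodamine 123 (5.2 µM final) added for 20 min at 37 °C. Cells washed twice and resuspended in PBS. FL-1 mean fluorescence read by flow cytometry against an untreated baseline. Tariquidar positive control at 0.2 µM final. FAR = (MDR treated/MDR control)/(parental treated/parental control).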

[2] = tested on: Staphylococcus aureus ATCC; assay: Real-time ethidium bromide accumulation assay; assay type: cell-based
Summary of the method: as §1

[3] = ratio 17.42:1, starting concentration 150 μM
[4] = ratio 34.84:1, starting concentration 150 μM
[5] = ratio 69.68:1, starting concentration 150 μM
[6] = ratio 139.36:1, starting concentration 150 μM
[7] = ratio 278.72:1, starting concentration 150 μM
[8] = ratio 557.44:1, starting concentration 150 μM
[9] = concentration 2 μM, rhodamine 123
[10] = concentration 2 μM, rhodamine 123, COLO 320 vs COLO 205
[11] = concentration 20 μM, rhodamine 123
[12] = concentration 20 μM, rhodamine 123, COLO 320 vs COLO 205
[13] = minute 60, ½ MIC concentration (or 100 μM)
[14] = ratio 23.2:1, starting concentration 200 μM
[15] = ratio 46.4:1, starting concentration 200 μM
[16] = ratio 92.8:1, starting concentration 200 μM
[17] = ratio 185.6:1, starting concentration 200 μM
[18] = ratio 371.2:1, starting concentration 200 μM
[19] = ratio 742.5:1, starting concentration 200 μM
[20] = ratio 18.4:1, starting concentration 80 μM
[21] = ratio 36.8:1, starting concentration 80 μM
[22] = ratio 73.6:1, starting concentration 80 μM
[23] = ratio 147.2:1, starting concentration 80 μM
[24] = ratio 294.4:1, starting concentration 80 μM
[25] = concentration 0.2 μM, positive control, rhodamine 123

Sequence of P-glycoprotein (P08183 whole entry): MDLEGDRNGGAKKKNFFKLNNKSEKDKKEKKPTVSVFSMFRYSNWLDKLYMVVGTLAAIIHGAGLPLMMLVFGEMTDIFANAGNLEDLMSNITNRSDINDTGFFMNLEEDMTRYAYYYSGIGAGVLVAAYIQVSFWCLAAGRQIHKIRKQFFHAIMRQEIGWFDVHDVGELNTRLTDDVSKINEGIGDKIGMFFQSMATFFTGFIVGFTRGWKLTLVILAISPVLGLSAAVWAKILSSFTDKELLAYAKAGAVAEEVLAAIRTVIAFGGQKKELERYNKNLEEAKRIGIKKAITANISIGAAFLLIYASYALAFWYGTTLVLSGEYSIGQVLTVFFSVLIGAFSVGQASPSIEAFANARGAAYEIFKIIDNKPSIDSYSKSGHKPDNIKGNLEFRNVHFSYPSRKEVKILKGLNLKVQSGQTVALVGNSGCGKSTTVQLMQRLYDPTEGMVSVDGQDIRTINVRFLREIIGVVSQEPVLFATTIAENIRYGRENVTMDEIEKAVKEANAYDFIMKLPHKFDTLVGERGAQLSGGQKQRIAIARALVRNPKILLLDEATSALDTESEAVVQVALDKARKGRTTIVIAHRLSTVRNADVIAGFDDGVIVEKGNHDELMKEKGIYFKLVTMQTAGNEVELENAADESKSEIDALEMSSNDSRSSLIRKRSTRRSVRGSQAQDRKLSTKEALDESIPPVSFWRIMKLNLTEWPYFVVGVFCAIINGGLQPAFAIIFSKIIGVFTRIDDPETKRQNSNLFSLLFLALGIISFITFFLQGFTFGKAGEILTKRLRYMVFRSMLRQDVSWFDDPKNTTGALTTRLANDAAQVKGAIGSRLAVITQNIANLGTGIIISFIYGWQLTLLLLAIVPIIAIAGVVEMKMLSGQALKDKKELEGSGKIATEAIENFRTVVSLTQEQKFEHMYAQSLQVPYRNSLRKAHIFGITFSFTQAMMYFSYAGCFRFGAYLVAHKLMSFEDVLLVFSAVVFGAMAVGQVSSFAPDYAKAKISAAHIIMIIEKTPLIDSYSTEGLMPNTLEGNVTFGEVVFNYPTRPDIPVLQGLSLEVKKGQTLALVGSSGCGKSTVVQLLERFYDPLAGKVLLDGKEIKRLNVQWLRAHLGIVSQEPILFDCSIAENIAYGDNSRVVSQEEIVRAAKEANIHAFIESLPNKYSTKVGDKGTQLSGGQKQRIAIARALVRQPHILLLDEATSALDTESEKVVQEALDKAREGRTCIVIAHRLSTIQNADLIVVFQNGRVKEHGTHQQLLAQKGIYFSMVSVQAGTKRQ

Question: Which “relative fluorescence index (RFI)” value (Escherichia coli AG100) does the source give for `N#CC(C#N)=NNc1cccc(Cl)c1` [CCCP] here?
Answer: 1.34

Question: Which Type of interaction [1, 3] does the source give for `CC(C)=CCOc1c2occc2cc2ccc(=O)oc12` [Compound 1, imperatorin] here?
Answer: moderate antagonism

Question: And the “Combination index (CI)” value [1, 3]?
Answer: 1.29

Question: And the Type of interaction [1, 4]?
Answer: additive effect

Question: What about the “Combination index (CI)” value [1, 4] of the same compound?
Answer: 1.06

Question: And the Type of interaction [1, 5]?
Answer: moderate synergism

Question: And the “Combination index (CI)” value [1, 5]?
Answer: 0.75

Question: What about the Type of interaction [1, 6] of the same compound?
Answer: moderate antagonism

Question: What about the “Combination index (CI)” value [1, 6] of the same compound?
Answer: 1.24

Question: And the Type of interaction [1, 7]?
Answer: additive effect

Question: What about the “Combination index (CI)” value [1, 7] of the same compound?
Answer: 0.99

Question: What about the Type of interaction [1, 8] of the same compound?
Answer: additive effect

Question: What about the “Combination index (CI)” value [1, 8] of the same compound?
Answer: 0.99

Question: What about the “FL-1 (mean fluorescence intensity of the cells)” value (P-glycoprotein; [9]) of the same compound?
Answer: 11.30

Question: And the “FAR (fluorescence activity ratio)” value (P-glycoprotein; [10])?
Answer: 1.47

Question: And the “FL-1 (mean fluorescence intensity of the cells)” value (P-glycoprotein; [11])?
Answer: 9.82

Question: And the “FAR (fluorescence activity ratio)” value (P-glycoprotein; [12])?
Answer: 1.27

Question: Which results are given for `COc1c2ccoc2c(OCC=C(C)C)c2oc(=O)ccc12` [Compound 2, phellopterin]?
Answer: effects with doxorubicin (in words) [1]: antagonistic effects; Type of interaction [1, 3]: Antagonism; Combination index (CI) [1, 3]: 2.31; Type of interaction [1, 4]: moderate antagonism; Combination index (CI) [1, 4]: 1.40; Type of interaction [1, 5]: moderate antagonism; Combination index (CI) [1, 5]: 1.33; Type of interaction [1, 6]: antagonism; Combination index (CI) [1, 6]: 1.54; Type of interaction [1, 7]: additive effect; Combination index (CI) [1, 7]: 1.05; Type of interaction [1, 8]: additive effect; Combination index (CI) [1, 8]: 1.03; FL-1 (mean fluorescence intensity of the cells) (P-glycoprotein; [9]): 11.10; FAR (fluorescence activity ratio) (P-glycoprotein; [10]): 1.44; FL-1 (mean fluorescence intensity of the cells) (P-glycoprotein; [11]): 20.30; FAR (fluorescence activity ratio) (P-glycoprotein; [12]): 2.63; relative fluorescence index (RFI) [2, 13]: 5.49

Question: `COc1cc2ccc(=O)oc2cc1OC` [Compound 3, 6,7-dimethoxycoumarin] was tested. Which “effects with doxorubicin (in words)” value [1] did it give?
Answer: synergistic effects; also recorded: antagonistic effects

Question: And the Type of interaction [1, 14]?
Answer: antagonism

Question: And the “Combination index (CI)” value [1, 14]?
Answer: 2.06

Question: And the Type of interaction [1, 15]?
Answer: moderate antagonism

Question: What about the “Combination index (CI)” value [1, 15] of the same compound?
Answer: 1.22

Question: What about the Type of interaction [1, 16] of the same compound?
Answer: moderate synergism

Question: What about the “Combination index (CI)” value [1, 16] of the same compound?
Answer: 0.81

Question: What about the Type of interaction [1, 17] of the same compound?
Answer: moderate synergism

Question: What about the “Combination index (CI)” value [1, 17] of the same compound?
Answer: 0.75

Question: And the Type of interaction [1, 18]?
Answer: synergism

Question: And the “Combination index (CI)” value [1, 18]?
Answer: 0.62

Question: And the Type of interaction [1, 19]?
Answer: synergism

Question: What about the “Combination index (CI)” value [1, 19] of the same compound?
Answer: 0.60

Question: What about the “FL-1 (mean fluorescence intensity of the cells)” value (P-glycoprotein; [9]) of the same compound?
Answer: 8.01

Question: And the “FAR (fluorescence activity ratio)” value (P-glycoprotein; [10])?
Answer: 1.04

Question: What about the “FL-1 (mean fluorescence intensity of the cells)” value (P-glycoprotein; [11]) of the same compound?
Answer: 15.60

Question: And the “FAR (fluorescence activity ratio)” value (P-glycoprotein; [12])?
Answer: 2.02

Question: And the “relative fluorescence index (RFI)” value [2, 13]?
Answer: 1.04

Question: For `CC(C)=CCC/C(C)=C/COc1ccc2ccc(=O)oc2c1` [Compound 5, auraptene], which “effects with doxorubicin (in words)” value [1] is on record?
Answer: antagonistic effects

Question: What about the “Combination index (CI)” value ([1]; ratio 9.2:1, starting concentration 80 μM) of the same compound?
Answer: 3.16

Question: And the Type of interaction [1, 20]?
Answer: strong antagonism

Question: What about the “Combination index (CI)” value [1, 20] of the same compound?
Answer: 8.37

Question: And the Type of interaction [1, 21]?
Answer: slight antagonism

Question: What about the “Combination index (CI)” value [1, 21] of the same compound?
Answer: 1.13

Question: What about the Type of interaction [1, 22] of the same compound?
Answer: antagonism

Question: What about the “Combination index (CI)” value [1, 22] of the same compound?
Answer: 1.72

Question: What about the Type of interaction [1, 23] of the same compound?
Answer: antagonism

Question: And the “Combination index (CI)” value [1, 23]?
Answer: 2.06

Question: What about the Type of interaction [1, 24] of the same compound?
Answer: strong antagonism

Question: And the “Combination index (CI)” value [1, 24]?
Answer: 5.30

Question: And the “FL-1 (mean fluorescence intensity of the cells)” value (P-glycoprotein; [9])?
Answer: 13.60

Question: And the “FAR (fluorescence activity ratio)” value (P-glycoprotein; [10])?
Answer: 1.76

Question: And the “FL-1 (mean fluorescence intensity of the cells)” value (P-glycoprotein; [11])?
Answer: 30.80

Question: And the “FAR (fluorescence activity ratio)” value (P-glycoprotein; [12])?
Answer: 4.00

Question: Which results are given for `CC1(C)O[C@H]2CC(=O)OC[C@]23[C@H]2CC[C@@]4(C)[C@H](c5ccoc5)OC(=O)[C@H]5O[C@]54[C@]2(C)C(=O)C[C@@H]13` [Compound 9, limonin]?
Answer: FL-1 (mean fluorescence intensity of the cells) (P-glycoprotein; [9]): 2.92; FAR (fluorescence activity ratio) (P-glycoprotein; [10]): 0.38; FL-1 (mean fluorescence intensity of the cells) (P-glycoprotein; [11]): 10.00; FAR (fluorescence activity ratio) (P-glycoprotein; [12]): 1.30

Question: What does the source list for `COc1cc2c(cc1OC)CN(CCc1ccc(NC(=O)c3cc(OC)c(OC)cc3NC(=O)c3cnc4ccccc4c3)cc1)CC2` [Tariquidar, reference compound]?
Answer: FAR (fluorescence activity ratio) (P-glycoprotein; [25]): 11.44; FL-1 (mean fluorescence intensity of the cells) (P-glycoprotein; [25]): 88.20

Question: `COC(=O)[C@H]1[C@H]2C[C@@H]3c4[nH]c5cc(OC)ccc5c4CCN3C[C@H]2C[C@@H](OC(=O)c2cc(OC)c(OC)c(OC)c2)[C@@H]1OC` [reserpine, reference compound] was tested. Which “relative fluorescence index (RFI)” value ([2]; minute 60, positive control 25 μM) did it give?
Answer: 2.77
